According to ChEMBL document CHEMBL1132373, “Synthesis, opioid receptor binding, and biological activities of naltrexone-derived pyrido- and pyrimidomorphinans” (J Med Chem, 1999):

What was measured:
[1] = biological target: Opioid receptors; mu & delta (Rattus norvegicus) (UniProt P33533+P33535); assay: Selectivity ratio of binding affinity towards mu to delta receptors of rat brain membranes; assay type: cell membranes; conditions: Membrane
[2] = biological target: Kappa-type opioid receptor (Cavia porcellus, UniProt P41144); assay: Binding affinity for Opioid receptor kappa 1 was determined by inhibition of binding of [3H]U-69593 (1.2-2.2 nM) to guinea pig brain membranes; design: species or system Membrane
Kappa-type opioid receptor, sequence (P41144 whole entry): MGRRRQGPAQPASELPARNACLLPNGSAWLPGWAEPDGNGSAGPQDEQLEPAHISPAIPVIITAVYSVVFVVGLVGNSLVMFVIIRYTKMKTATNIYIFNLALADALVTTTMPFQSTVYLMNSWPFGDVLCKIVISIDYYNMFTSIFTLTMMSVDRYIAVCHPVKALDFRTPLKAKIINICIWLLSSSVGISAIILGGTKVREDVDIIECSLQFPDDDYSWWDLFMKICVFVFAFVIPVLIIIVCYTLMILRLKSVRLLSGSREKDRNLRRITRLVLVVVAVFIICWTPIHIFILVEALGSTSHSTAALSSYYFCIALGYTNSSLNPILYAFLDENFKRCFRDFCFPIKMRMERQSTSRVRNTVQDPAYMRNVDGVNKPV
Summary of the method: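 Guinea pig brain membranes prepared daily, washed twice at 30000g. [3H]U69,593 (2 nM) incubated 2 h at 25 °C in 50 mM Tris-HCl pH 7.4 with 1 µg/mL captopril and protease inhibitors. Nonspecific binding with 1 µM U69,593. 8-10 drug concentrations, twice; Ki = IC50/(1+[L]/Kd).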

[3] = biological target: Mu-type opioid receptor (Rattus norvegicus, UniProt P33535); assay: Binding affinity for Opioid receptor mu 1 was determined by inhibition of binding of [3H]DAMGO (1.4-3 nM) to rat brain membranes; assay type: cell membranes, Membrane
Mu-type opioid receptor, sequence (P33535 whole entry): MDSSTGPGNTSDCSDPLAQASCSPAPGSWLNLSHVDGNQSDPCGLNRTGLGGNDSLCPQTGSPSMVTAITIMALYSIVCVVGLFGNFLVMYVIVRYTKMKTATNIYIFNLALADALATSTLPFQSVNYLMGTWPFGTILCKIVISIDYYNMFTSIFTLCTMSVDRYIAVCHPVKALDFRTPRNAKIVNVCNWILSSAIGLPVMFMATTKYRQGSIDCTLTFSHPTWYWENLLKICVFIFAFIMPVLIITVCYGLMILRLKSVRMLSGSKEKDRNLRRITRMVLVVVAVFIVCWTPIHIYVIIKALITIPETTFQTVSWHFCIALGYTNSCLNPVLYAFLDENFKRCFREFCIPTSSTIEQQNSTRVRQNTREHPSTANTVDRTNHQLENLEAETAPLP
Summary of the method: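 Rat brain membranes prepared daily, washed twice at 30000g. Labelled with [3H]DAMGO (1-3 nM), 2 h at 25 °C in 50 mM Tris-HCl pH 7.4 plus protease inhibitor cocktail. Nonspecific binding with 20 µM levallorphan. Test drug at 8-10 concentrations, run twice; Ki from IC50 via Ki = IC50/(1+[L]/Kd).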

[4] = species on record: Cavia porcellus; assay: Selectivity ratio of binding affinity towards kappa of guinea pig brain membrane to delta receptors of rat brain membranes; assay type: cell membranes
[5] = biological target: Delta-type opioid receptor (Rattus norvegicus, UniProt P33533); assay: Binding affinity for Opioid receptor delta 1 was determined by inhibition of binding of [3H]DADLE (1.3-2.0 nM) to rat brain membranes; assay type: cell membranes, Membrane
Delta-type opioid receptor (Rattus norvegicus, UniProt P33533), sequence (P33533 whole entry): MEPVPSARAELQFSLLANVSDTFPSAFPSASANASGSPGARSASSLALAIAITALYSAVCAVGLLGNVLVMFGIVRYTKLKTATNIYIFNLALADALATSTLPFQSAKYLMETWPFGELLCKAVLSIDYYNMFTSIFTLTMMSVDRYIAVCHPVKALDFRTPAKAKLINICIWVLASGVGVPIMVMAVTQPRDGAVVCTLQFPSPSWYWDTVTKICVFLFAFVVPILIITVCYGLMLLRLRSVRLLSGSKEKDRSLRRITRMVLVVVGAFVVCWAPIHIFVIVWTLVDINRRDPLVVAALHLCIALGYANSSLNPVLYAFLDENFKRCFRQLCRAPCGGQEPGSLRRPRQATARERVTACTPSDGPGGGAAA
Summary of the method: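 Rat brain membranes prepared daily (homogenised in ice-cold 10 mM Tris-HCl pH 7.0, centrifuged twice at 30000g). [3H]DADLE (2 nM) incubated 2 h at 25 °C in 50 mM Tris-HCl pH 7.4 with 100 mM choline chloride, 3 mM MnCl2, 100 nM DAMGO blocking mu sites, protease inhibitors. Nonspecific: 20 µM levallorphan. 8-10 drug concentrations, duplicate; Ki = IC50/(1+[L]/Kd).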

[6] = species on record: Mus musculus; assay: Inhibition of contraction (agonistic activity) of mouse vas deferens (MVD) at 1 uM concentration.; assay type: functional
[7] = biological target: Delta-type opioid receptor (Mus musculus) (UniProt P32300); assay: Antagonist potency against delta opioid receptor in mouse vas deferens (MVD) using DPDPE; assay type: functional, tissue-based
Delta-type opioid receptor (Mus musculus), sequence (P32300 whole entry): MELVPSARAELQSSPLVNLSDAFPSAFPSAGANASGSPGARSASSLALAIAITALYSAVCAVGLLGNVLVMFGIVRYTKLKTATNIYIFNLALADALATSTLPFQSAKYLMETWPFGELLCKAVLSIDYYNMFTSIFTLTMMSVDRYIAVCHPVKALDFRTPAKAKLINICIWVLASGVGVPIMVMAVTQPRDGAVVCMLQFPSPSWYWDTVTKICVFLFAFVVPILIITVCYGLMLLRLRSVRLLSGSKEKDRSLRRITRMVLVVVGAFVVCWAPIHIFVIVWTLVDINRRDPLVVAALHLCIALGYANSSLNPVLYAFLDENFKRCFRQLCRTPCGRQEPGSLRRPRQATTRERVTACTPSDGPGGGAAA
Summary of the method: (§1)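 Vas deferens from male ICR mice (25-40 g) in 37 °C oxygenated magnesium-free Krebs, 0.5 g tension, field-stimulated 0.1 Hz, 2-ms pulses. Compound 1 µM for 30 min, washout 30 min, cumulative DPDPE curve repeated. Ke = [antagonist]/(IC50 ratio - 1); IC50 from 2-4 tissues, n ≥ 3, nonlinear least squares.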

[8] = biological target: Mu-type opioid receptor (Cavia porcellus) (UniProt P97266); assay: Antagonist potency against mu opioid receptor in guinea pig ileum (GPI) using […]; assay type: functional, tissue-based
Mu-type opioid receptor (Cavia porcellus), sequence (P97266 whole entry): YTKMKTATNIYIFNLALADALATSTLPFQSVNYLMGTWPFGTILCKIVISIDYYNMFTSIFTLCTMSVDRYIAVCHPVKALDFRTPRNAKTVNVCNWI
Summary of the method: (§2)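 Longitudinal muscle-myenteric plexus strips from male Hartley guinea pigs (250-500 g), 37 °C oxygenated Krebs, 1 g tension, 0.1 Hz, 0.4 ms pulses. Preincubated 30 min with 1 µM compound, washed 30 min, cumulative PL-017 curve repeated. Ke = [antagonist]/(IC50 ratio - 1); IC50 from 2-4 tissues.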

[9] = species on record: Cavia porcellus; assay: Selectivity ratio of binding affinity towards mu of […] preparations; assay type: tissue-based
[10] = biological target: Delta-type opioid receptor (Mus musculus, UniProt P32300); assay: (§3) Antagonist potency measured as Ke = [antagonist]/(IC50 ratio-1) against delta opioid receptor from mouse vas deferens (MVD) using DPDPE; assay type: functional; summary of the method: as §1
Delta-type opioid receptor (Mus musculus, UniProt P32300), sequence (P32300 whole entry): as the sequence (P32300 whole entry) above

[11] = species on record: Cavia porcellus; assay: Inhibition of contraction (agonistic activity) of guinea pig ileum(GPI) at 1 uM concentration.; assay type: functional
Summary of the method: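 Guinea pig ileum longitudinal muscle strips, 37 °C oxygenated Krebs, 1 g tension, 0.1 Hz, 0.4 ms pulses, supramaximal voltage.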

[12] = biological target: Delta-type opioid receptor (Mus musculus) (UniProt P32300); assay: as §3; assay type: functional; summary of the method: as §1
[13] = biological target: Mu-type opioid receptor (Cavia porcellus) (UniProt P97266); assay: Opioid antagonist potency against […] mu-opioid receptor from guinea pig ileum(GPI).; assay type: functional, tissue-based; summary of the method: as §2
[14] = biological target: Delta-type opioid receptor (Mus musculus) (UniProt P32300)

Opioid receptors; mu & delta (Rattus norvegicus), sequence (P33533 whole entry, looked up): as the sequence (P33533 whole entry) above
Opioid receptors; mu & delta (Rattus norvegicus), sequence (P33535 whole entry, looked up): as the sequence (P33535 whole entry) above

Row | SMILES | Selectivity ratio [1] | Ki [2] [nM] | Ki [3] [nM] | Selectivity ratio [4] | Ki [5] [nM] | Percent inhibition of contraction at 1 uM [6] [%] | IC50 ratio [7] | IC50 ratio [8] | Selectivity ratio [9] | Ki [10] [nM] | Percent inhibition of contraction at 1 uM [11] [%] | Ke [12] [nM] | Ke [13] [nM] | IC50 ([11]; Cavia porcellus, Ileum) [nM] | IC50 ([6]; Mus musculus) [nM] | IC50 [11] [%] | IC50 [6] [%] | inhibition at 1 µM [11] [%] | inhibition at 1 µM [6] [%] | Ke [14] [nM]
1 | Cc1nc(-c2ccccc2)c2c(n1)C1Oc3c(O)ccc4c3[C@@]13CCN(CC1CC1)[C@H](C4)[C@]3(O)C2 (some centres undefined) | 0.8 | 565 | 254 | 1.7 | 325 |  |  |  |  |  |  |  |  |  |  |  |  |  |  | 
2 | Oc1ccc2c3c1O[C@H]1c4ncc(-c5ccccc5)cc4C[C@@]4(O)[C@@H](C2)N(CC2CC2)CC[C@]314 | 16 | 17.6 | 13.5 | 20 | 0.87 | 4.7 | 249 | 24.6 | 12 | 3.4 |  |  |  |  |  |  |  |  |  | 
3 | Oc1ccc2c3c1O[C@H]1c4ncnc(-c5ccccc5)c4C[C@@]4(O)[C@@H](C2)N(CC2CC2)CC[C@]314 | 1.5 | 216 | 348 | 0.9 | 230 | 15.4 | 4.3 | 5.9 | 0.7 |  | 17 | 300 | 204 |  |  |  |  |  |  | 
4 | Oc1ccc2c3c1O[C@H]1c4nc(-c5ccccc5)nc(-c5ccccc5)c4C[C@@]4(O)[C@@H](C2)N(CC2CC2)CC[C@]314 | 3.4 | 2540 | 1170 | 7.4 | 344 |  | 7.63 | 2.8 | 3.7 |  |  | 150 | 560 |  |  |  |  |  |  | 
5 | Oc1ccc2c3c1O[C@H]1c4ncc(-c5ccc(Cl)cc5)cc4C[C@@]4(O)[C@@H](C2)N(CC2CC2)CC[C@]314 |  |  |  |  |  | 21 |  |  |  |  |  |  |  | 163 |  |  |  |  |  | 
6 | Cc1ncc2c(n1)[C@@H]1Oc3c(O)ccc4c3[C@@]13CCN(CC1CC1)[C@H](C4)[C@]3(O)C2 | 0.3 | 25 | 6 | 1.1 | 22.7 |  | 7.6 |  |  |  |  | 150 |  |  | 3 |  |  |  |  | 
7 | Oc1ccc2c3c1O[C@H]1c4nc(-c5ccccc5)cc(-c5ccccc5)c4C[C@@]4(O)[C@@H](C2)N(CC2CC2)CC[C@]314 | 7.6 | 2120 | 652 | 25 | 86 |  | 21.2 |  |  |  |  | 49 |  |  |  |  |  |  |  | 
8 | Oc1ccc2c3c1O[C@H]1c4[nH]c5ccccc5c4C[C@@]4(O)[C@@H](C2)N(CC2CC2)CC[C@]314 [NALTRINDOLE] |  |  |  |  |  | 16 |  |  |  |  | 18 |  | 43 |  |  |  |  |  |  | 
9 | Oc1ccc2c3c1O[C@H]1c4nc(-c5ccccc5)ccc4C[C@@]4(O)[C@@H](C2)N(CC2CC2)CC[C@]314 | 6.3 | 18.4 | 11 | 10 | 1.76 |  | 41.1 | 12.4 | 3.5 |  |  | 25 | 88 |  |  |  |  |  |  | 
10 | Oc1ccc2c3c1O[C@H]1c4nc(-c5ccccc5)ncc4C[C@@]4(O)[C@@H](C2)N(CC2CC2)CC[C@]314 | 1.4 | 11 | 22 | 0.7 | 16 |  | 14.3 | 34.1 | 0.4 |  |  | 75 | 30 | 4 |  |  |  |  |  | 
11 | Oc1ccc2c3c1OC1c4nccc(-c5ccccc5)c4C[C@@]4(O)[C@@H](C2)N(CC2CC2)CC[C@]314 (some centres undefined) | 2.6 | 264 | 191 | 3.6 | 73 | 31 | 20.5 | 6.21 | 3.7 |  | 14.8 | 51 | 190 |  |  |  |  |  |  | 
12 | Cc1cc(-c2ccccc2)c2c(n1)C1Oc3c(O)ccc4c3[C@@]13CCN(CC1CC1)[C@H](C4)[C@]3(O)C2 (some centres undefined) | 1.2 | 677 | 154 | 5.4 | 125 |  |  |  |  |  |  |  |  | 5.4 | 1.2 |  |  |  |  | 
13 | Oc1ccc2c3c1O[C@H]1c4nc5ccccc5c(-c5ccccc5)c4C[C@@]4(O)[C@@H](C2)N(CC2CC2)CC[C@]314 | 4.2 | 272 | 308 | 3.7 | 73 |  |  |  |  |  |  |  |  |  |  |  |  |  |  | 
14 | Oc1ccc2c3c1O[C@H]1c4ncncc4C[C@@]4(O)[C@@H](C2)N(CC2CC2)CC[C@]314 | 1.2 | 6.24 | 4.15 | 1.8 | 3.5 |  | 14.4 | 7.52 | 2 |  |  | 75 | 150 |  |  |  |  |  |  | 
15 | Oc1ccc2c3c1O[C@H]1c4nc(Cc5ccccc5)nc(-c5ccccc5)c4C[C@@]4(O)[C@@H](C2)N(CC2CC2)CC[C@]314 | 2.3 | 1270 | 233 | 13 | 100 |  | 4.8 | 23.8 | 0.17 |  |  | 260 | 44 |  |  | 14 | 11.7 |  |  | 
16 | Oc1ccc2c3c1O[C@H]1c4ncccc4C[C@@]4(O)[C@@H](C2)N(CC2CC2)CC[C@]314 | 1.9 | 8.8 | 1.5 | 11 | 0.78 |  |  | 7.08 | 4.4 |  |  |  |  |  |  |  |  | 0 | 0 | 37
